Bioassay records deposited in PubChem by several laboratories.
GPR7 antag: blocks human GPR7 receptor signaling | GPR7-expressing cells, fluorescence antagonist assay | 290,000 compounds, 1.1% hits | P48145 | inhibition, % at 4.4 µM | AID 1861; in the data active means inhibition above about 16%, passing the limit was not always enough;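 further: cells stimulated with the agonist NPW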
TAAR1 ag: agonists of human TAAR1 | Q96RJ0 | CHO RD-HGA16 TAAR1, Fluo-8 calcium fluorescence; vehicle wells 0%, saturating PEA agonist 100% | activation, % at 3 µM | 360,000 compounds, 0.99% hits | AID 624467;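 active means activation above the mean activation of all test compounds in the run plus 3 SD, cut at about 38% in these data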
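System: CHO-derived RD-HGA16 cells with stable Gα16 and human TAAR1. Times: 17-24 h plating, Fluo-8 75 min 37 °C, 30 min RT. Measured by: calcium-sensitive Fluo-8 signal, excitation 470-495, emission 515-575 nm. Read-out basis: % activation relative to PEA EC100 response. Control set: DMSO and PEA EC100. Repeats: no replicates (n 1).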
LANA-H2A inh: blocks KSHV LANA binding to histone H2A/H2B | Q9QR71 | cell-free LANA-H2A/H2B peptide, fluorescence polarization | inhibition, % (test concentration not listed) | 320,000 compounds, 0.6% hits | AID 2629; in the data active means inhibition mostly above about 10%, no sharp cut-off; inactive means mostly below about 6.7%
TAAR1 antagonist: human TAAR1 antagonism. 360,000 compounds, 1.5% hits. CHO RD-HGA16 TAAR1, Fluo-8 calcium fluorescence, antagonist. inhibition, % at 3 µM. AID 624466. Q96RJ0;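 active means inhibition above a per-plate cutoff, the mean inhibition of test compounds on that plate plus 3 SD, cut at about 49% in these data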
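Test system – hTAAR1-expressing CHO RD-HGA16 cells, Gα16-coupled · Also added – β-PEA at EC80 concentration, post-compound challenge · Compound – 3 µM, single point · Incubation – dye loading 75 min at 37 °C, then 30 min room temperature · Measured by – Fluo-8 intracellular calcium dye fluorescence, real-time kinetic reads · Benchmarks – vehicle and agonist controls · Replicates – singlicate, one well per test compound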
TRPN1 ag: activates the zebrafish TRPN1 channel; HEK293 zebrafish TRPN1-YFP, Fluo-8 calcium fluorescence; 100% = response to 87 µM carbachol; activation, % at 3 µM; 220,000 compounds, 0.18% hits;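 active means activation above its plate's cutoff, the mean activation of test wells on that plate plus 3 SD, cut at about 19% in these data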
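Assay system: Zebrafish TRPN1-YFP in HEK293 cells | Incubation: Dye loading 1 h at 37 °C, then 30 min room temperature | Measured by: Kinetic Fluo-8 fluorescence, ex 470-495, em 515-575 nm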
TRPML3 agonist: agonists of human TRPML3 channel; Q8TDD5; HEK293 TRPML3-YFP, Fluo-8 calcium fluorescence; 100% = the carbachol control signal; activation, % at 3 µM; 220,000 compounds, 0.29% hits;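 active means activation above its plate's cutoff, the mean activation of the plate's test wells plus 3 SD, cut at about 12% in these data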
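Material: TRPML3-YFP stable HEK293 cells | Dosing: One concentration, 3 µM nominal, 0.3% DMSO | Timing: 125 s total fluorescence read per well | Technique: Fluo-8 calcium dye fluorescence, ex 470-495, em 515-575 nm | Measure: Percent activation from peak-to-basal fluorescence ratio, scaled between DMSO and carbachol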
nonsel antag count: nonselective antagonism, TAAR1 counter-screen. 2,400 compounds, 77% hits. AID 651780. inhibition, % at 3 µM. shares compounds with TAAR1 antagonist. counterscreen cell line, calcium fluorescence, antagonist mode; in the data active means inhibition above about 22%;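 further: CHO-Ga16 host cells stimulated with ATP at an EC80 level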
TAAR1 ant conf: confirmation of human TAAR1 antagonists | 2,400 compounds, 40% hits | TAAR1-expressing cells, fluorescence antagonist read-out | shares compounds with TAAR1 antagonist | inhibition, % at 3 µM; in the data active means inhibition above about 49%;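 further: CHO-Ga16 host cells challenged with agonist PEA near its EC80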
Ga16 ag counter: counter-screen for TAAR1 antagonists: nonselective Ga16 agonists; shares compounds with TAAR1 antagonist; Ga16-expressing cells, calcium fluorescence, agonist counterscreen; activation, % at 3 µM; 2,400 compounds, 18% hits; in the data active means activation above about 12%
TAAR1 ag count: TAAR1 agonism, antagonist counter-screen; 2,400 compounds, 2% hits; AID 651955; activation, % at 3 µM; shares compounds with TAAR1 antagonist; hTAAR1 cell line, fluorescence activation, agonist mode; in the data active means activation above about 37%;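 further: CHO cells stably expressing TAAR1 with calcium dye readout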
Of the large screens only hits and unclear results are named; the others gave an inactive call (follow-up assays come after a bar, where shown). A selection: hits, their analogues and other compounds. The true share with any hit is near 3.4%.

CCc1[nH]nc2c1C1(CCN(C(=O)OCc3ccccc3)CC1)C(C#N)=C(N)O2	TAAR1 antagonist 63.0 | nonsel antag count 34.1 | TAAR1 ant conf 56.9 | Ga16 ag counter 15.8 | TAAR1 ag count inactive
CC(=O)Nc1cccc(C(=O)Nc2cc(C(F)(F)F)ccc2-n2cncn2)c1	none (no result: GPR7 antag, LANA-H2A inh, TRPN1 ag, TRPML3 agonist)
CCN1C(=O)[C@H]2[C@@H](c3ccc(OC)cc3)N[C@]3(CCCN(Cc4ccc(OC)cc4)C3=O)[C@H]2C1=O	none (no result: GPR7 antag, LANA-H2A inh, TRPN1 ag, TRPML3 agonist)
Cc1cc(S(=O)(=O)Nc2ccc(C(=O)NCC3(N(C)C)CCCCC3)cc2)ccc1F	none (no result: GPR7 antag, TRPN1 ag, TRPML3 agonist)
O=C(Cn1cc(C(=O)C2CC2)c2ccccc21)Nc1ccc(F)cc1	none (no result: TRPN1 ag, TRPML3 agonist)
COc1ccc2[nH]c(=O)c(CN(c3ccccc3OC)S(=O)(=O)c3ccccc3)cc2c1	TAAR1 antagonist 74 (no result: TRPN1 ag, TRPML3 agonist) | nonsel antag count 33 | TAAR1 ant conf 49 | Ga16 ag counter inactive | TAAR1 ag count inactive
CC(C)(C)OC(=O)NCCCCCNC(=O)c1[nH]cnc1C(=O)Nc1ccc(Cl)cc1	TAAR1 antagonist 55.3 (no result: GPR7 antag, TRPN1 ag, TRPML3 agonist) | nonsel antag count 26.5 | TAAR1 ant conf inactive | Ga16 ag counter inactive | TAAR1 ag count inactive
Cc1ccc(S(=O)(=O)N(Cc2cccnc2)Cc2cc3ccccc3[nH]c2=O)cc1	none (no result: TRPN1 ag, TRPML3 agonist)
COc1ccc(C(c2sc3nc(C)nn3c2O)N2CCc3ccccc3C2)cc1 (centres undefined)	none
O=C(c1cc(-c2cccnc2)nc2ccc(Br)cc12)N1CCN(c2ncccn2)CC1	TAAR1 antagonist 51 | nonsel antag count 34 | TAAR1 ant conf 57 | Ga16 ag counter inactive | TAAR1 ag count inactive
CC(=O)c1ccc(N2CCN(C(=O)c3cc(-c4cccnc4)nc4ccc(Br)cc34)CC2)cc1	TAAR1 antagonist 76 | nonsel antag count 27 | TAAR1 ant conf 49 | Ga16 ag counter 13 | TAAR1 ag count inactive
CCN(CC)S(=O)(=O)c1ccc(/C=C/C(=O)Nc2cccc(F)c2)cc1	TAAR1 antagonist 57.7 | nonsel antag count 39.3 | TAAR1 ant conf 61.9 | Ga16 ag counter inactive | TAAR1 ag count inactive
O=[N+]([O-])c1ccc(-c2ccc(/C=N/Nc3nc(NCc4ccccc4)nc(N4CCOCC4)n3)o2)cc1	none
O=C(C1=C[C@H](c2coc3ccccc3c2=O)C[C@H](OCc2ccc(CO)cc2)O1)N1CCN(Cc2ccc3c(c2)OCO3)CC1	TAAR1 antagonist 49.5 | nonsel antag count inactive | TAAR1 ant conf inactive | Ga16 ag counter inactive | TAAR1 ag count inactive
CN(CC(=O)Nc1sccc1C(N)=O)S(=O)(=O)c1ccc(Cl)cc1	none (no result: GPR7 antag, TRPN1 ag, TRPML3 agonist)
CC(C)(C)OC(=O)NCCCC[C@H](NC(=O)c1[nH]cnc1C(=O)Nc1ccc(CNC(=O)OC(C)(C)C)cc1)C(=O)OC(C)(C)C	TAAR1 antagonist 64.8 (no result: GPR7 antag, TRPN1 ag, TRPML3 agonist) | nonsel antag count 28.4 | TAAR1 ant conf 49.2 | Ga16 ag counter inactive | TAAR1 ag count inactive
O=C(COC(=O)c1c2c(nc3ccccc13)CCN(Cc1ccccc1)C2)Nc1c(F)cccc1F	none
Cc1cc(/C=N\NC(=O)CC(=O)NC2CCCCC2)c(C)n1-c1ccc(Cl)c(Cl)c1	TAAR1 antagonist 56.1 | nonsel antag count inactive | TAAR1 ant conf 70.6 | Ga16 ag counter inactive | TAAR1 ag count inactive
CSCCC(NS(=O)(=O)c1ccc2c(c1)OCCO2)C(=O)N(C)Cc1ccc(C)cc1 (centres undefined)	TAAR1 antagonist 63.2 (no result: TRPN1 ag, TRPML3 agonist) | nonsel antag count 23.2 | TAAR1 ant conf inactive | Ga16 ag counter inactive | TAAR1 ag count inactive
COc1ccc(NC(=O)c2oc3ccc(S(=O)(=O)N4CCC5(CC4)OCCO5)cc3c2C)cc1	TAAR1 antagonist 56.5 | nonsel antag count 40.0 | TAAR1 ant conf 56.0 | Ga16 ag counter 14.2 | TAAR1 ag count inactive
